Results from ChEMBL document CHEMBL1146494, “Anthrone and oxanthrone C-glycosides from Picramnia latifolia collected in Peru” (J Nat Prod, 2004).
≈ marks a conversion by molar mass, not a printed value.

Legend:
MCF7 = experiment: Cytotoxicity against human MCF7 cells; assay type: functional; settings: read-out: ED50 (the source's name)
Mus musculus [1] = experiment: Toxicity in human LNCAP cells xenografted mouse at 6.25 to 50 mg/kg, ip after 4 days; assay type: organism-based; design: dose 6.25-50 mg/kg, route intraperitoneal; settings: in vivo, 96 h
In short: (§1)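 In vivo hollow fiber assay in mice. Fibers containing the cancer cells were implanted at intraperitoneal and subcutaneous sites. The compound was given i.p. at 6.25, 12.5, 25 and 50 mg/kg body weight per injection, once daily for 4 days. Readouts were growth of the fiber-borne cells at each site, plus body weight and overt toxicity over the test period.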

Lu1 = experiment: Cytotoxicity against human Lu1 cells; assay type: functional; settings: read-out: ED50 (the source's name)
Mus musculus [2] = experiment: Toxicity in human Lu1 cells xenografted mouse at 6.25 to 50 mg/kg, ip after 4 days; assay type: organism-based; design: dose 6.25-50 mg/kg, route intraperitoneal; settings: in vivo, 96 h; in short: as §1
Mus musculus [3] = experiment: Toxicity in human MCF7 cells xenografted mouse at 6.25 to 50 mg/kg, ip after 4 days; assay type: organism-based; design: dose 6.25-50 mg/kg, route intraperitoneal; settings: in vivo, 96 h; in short: as §1
LNCaP = experiment: Cytotoxicity against human LNCAP cells; assay type: functional; settings: read-out: ED50 (the source's name)
[4] = Cytotoxicity against HUVEC; assay type: cell-based; settings: human, HUVEC cells; read-out: ED50 (the source's name)

Question: With `Cc1cc(O)c2c(c1)C(=O)c1ccc(O)c(O)c1C2=O` as the compound, how does the EC50 (MCF7) read?
Answer: 4.7 µg/mL (≈ 17.4 µM)

Question: And the Activity (Mus musculus [1])?
Answer: Non-toxic

Question: And the EC50 (Lu1)?
Answer: 3 µg/mL (≈ 11.1 µM)

Question: What about the Activity (Mus musculus [2]) of the same compound?
Answer: Non-toxic

Question: And the Activity (Mus musculus [3])?
Answer: Non-toxic

Question: And the EC50 (LNCaP)?
Answer: 3.6 µg/mL (≈ 13.3 µM)

Question: And the CC50 [4]?
Answer: 5 µg/mL (≈ 18.5 µM)

Question: What does the source list for `Cc1cc(O)c2c3c(cccc13)-c1cccc(O)c1C2=O`?
Answer: EC50 (MCF7): > 5 µg/mL; EC50 (Lu1): > 5 µg/mL; EC50 (LNCaP): > 5 µg/mL; CC50 [4]: > 5 µg/mL

Question: Which EC50 (MCF7) does the source give for `COc1cc(O)c2c(c1)C(=O)c1c(O)cc(C)cc1C2=O` here?
Answer: > 5 µg/mL

Question: What about the EC50 (Lu1) of the same compound?
Answer: > 5 µg/mL

Question: And the EC50 (LNCaP)?
Answer: > 5 µg/mL

Question: And the CC50 [4]?
Answer: > 5 µg/mL

Question: Which results are given for `Cc1cc(O)c2c(c1)-c1cccc3ccc(O)c(c13)C2=O`?
Answer: EC50 (MCF7): > 5 µg/mL; EC50 (Lu1): > 5 µg/mL; EC50 (LNCaP): > 5 µg/mL; CC50 [4]: > 5 µg/mL

Question: For `CC[C@H](CC[C@@H](C)[C@H]1CC[C@H]2[C@@H]3CC=C4C[C@@H](O)CC[C@]4(C)[C@H]3CC[C@]12C)C(C)C` [BETA-SITOSTEROL], which EC50 (MCF7) is on record?
Answer: > 5 µg/mL

Question: And the EC50 (Lu1)?
Answer: > 5 µg/mL

Question: What about the EC50 (LNCaP) of the same compound?
Answer: > 5 µg/mL

Question: And the CC50 [4]?
Answer: > 5 µg/mL

Question: For `Cc1cc(O[C@@H]2O[C@H](CO)[C@@H](O)[C@H](O)[C@H]2O)c2c(c1)C(=O)c1cccc(O)c1C2=O` [CHRYSOPHANEIN], which EC50 (MCF7) is on record?
Answer: > 5 µg/mL

Question: What about the EC50 (Lu1) of the same compound?
Answer: > 5 µg/mL

Question: What about the EC50 (LNCaP) of the same compound?
Answer: > 5 µg/mL

Question: What about the CC50 [4] of the same compound?
Answer: > 5 µg/mL

Question: For `Cc1cc(O)c2c(c1)C(=O)c1cccc(O)c1C2=O` [CHRYSOPHANOL], which EC50 (MCF7) is on record?
Answer: > 5 µg/mL

Question: And the EC50 (Lu1)?
Answer: > 5 µg/mL

Question: What about the EC50 (LNCaP) of the same compound?
Answer: > 5 µg/mL

Question: What about the CC50 [4] of the same compound?
Answer: > 5 µg/mL

Question: With `Cc1cc(O)c2c(c1)[C@@H](C[C@H]1OC[C@@H](OC(=O)c3ccccc3)[C@@H](O)[C@@H]1O)c1cccc(O)c1C2=O` [PICRAMNIOSIDE G] as the compound, how does the EC50 (MCF7) read?
Answer: > 5 µg/mL

Question: And the EC50 (Lu1)?
Answer: > 5 µg/mL

Question: What about the EC50 (LNCaP) of the same compound?
Answer: > 5 µg/mL

Question: What about the CC50 [4] of the same compound?
Answer: > 5 µg/mL

Question: What does the source list for `Cc1cc(O)c2c(c1)[C@H](C[C@H]1OC[C@@H](OC(=O)c3ccccc3)[C@@H](O)[C@@H]1O)c1cccc(O)c1C2=O` [PICRAMNIOSIDE H]?
Answer: EC50 (MCF7): > 5 µg/mL; EC50 (Lu1): > 5 µg/mL; EC50 (LNCaP): > 5 µg/mL; CC50 [4]: > 5 µg/mL

Question: For `Cc1cc(O)c2c(c1)C(=O)c1cccc(O[C@@H]3O[C@H](CO)[C@@H](O)[C@H](O)[C@H]3O)c1C2=O` [PULMATIN], which EC50 (MCF7) is on record?
Answer: > 5 µg/mL

Question: What about the EC50 (Lu1) of the same compound?
Answer: > 5 µg/mL

Question: And the EC50 (LNCaP)?
Answer: > 5 µg/mL

Question: What about the CC50 [4] of the same compound?
Answer: > 5 µg/mL

Question: Which results are given for `COc1cc2ccc(=O)oc2cc1O` [SCOPOLETIN]?
Answer: EC50 (MCF7): > 5 µg/mL; EC50 (Lu1): > 5 µg/mL; EC50 (LNCaP): > 5 µg/mL; CC50 [4]: > 5 µg/mL

Question: Which EC50 (MCF7) does the source give for `CC[C@H](CC[C@@H](C)[C@H]1CC[C@H]2[C@@H]3CC=C4C[C@@H](O[C@@H]5O[C@H](CO)[C@@H](O)[C@H](O)[C@H]5O)CC[C@]4(C)[C@H]3CC[C@]12C)C(C)C` [SITOGLUSIDE] here?
Answer: > 5 µg/mL

Question: What about the EC50 (Lu1) of the same compound?
Answer: > 5 µg/mL

Question: And the EC50 (LNCaP)?
Answer: > 5 µg/mL

Question: What about the CC50 [4] of the same compound?
Answer: > 5 µg/mL

Question: What does the source list for `O=c1ccc2ccc(O)cc2o1` [UMBELLIFERONE]?
Answer: EC50 (MCF7): > 5 µg/mL; EC50 (Lu1): > 5 µg/mL; EC50 (LNCaP): > 5 µg/mL; CC50 [4]: > 5 µg/mL
